Bioassay records deposited in PubChem by several laboratories.
Rows were chosen to be rich in hits. Some 2.9% of all compounds tested hit in one or more screens of this group.
CRFBP-R2 agonist – CRF-BP/CRF-R2 complex agonism. HEK293 CRF-R2/CRF-BP, calcium dye fluorescence (FLIPR); percent of saturating CRF peptide response. 350,000 tested, 0.46% active. activation, % at 13.2 µM;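 active = activation of at least 50%, plus an integration ratio under a set limit after plate pattern correction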
proKLK7 act – activates the human kallikrein-7 zymogen; 370,000 tested, 0.9% active; activation, % at 7 µM; purified proKLK7, EDANS-DABCYL substrate fluorescence; 100% is mature enzyme control, 0% vehicle; AID 652039; P49862;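 active = activation above the mean of all tested compounds plus 3 SD, computed per campaign excluding outliers beyond control limits, cut at about 13% in these data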
Target sequence (P49862 whole entry, looked up): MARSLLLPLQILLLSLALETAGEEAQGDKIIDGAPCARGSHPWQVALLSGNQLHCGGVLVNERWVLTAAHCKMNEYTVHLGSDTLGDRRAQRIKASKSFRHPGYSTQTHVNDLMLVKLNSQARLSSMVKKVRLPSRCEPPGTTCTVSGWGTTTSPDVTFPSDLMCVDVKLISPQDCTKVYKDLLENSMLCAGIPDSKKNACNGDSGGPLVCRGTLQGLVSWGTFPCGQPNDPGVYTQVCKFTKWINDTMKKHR
DDE Tn7 FP inh – disrupts Tn7 cyclic peptide binding to fibrin D-Dimer-E complex; P02675; FP displacement of FITC-Tn7 peptide from fibrin DD(E); 0% = median of compound wells per plate; inhibition, % at 8.3 µM; 370,000 tested, 0.13% active;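 active = inhibition above the mean of compounds falling within the control limits plus 3 SD of them, cut at about 14% in these data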
Target sequence (P02675 whole entry, looked up): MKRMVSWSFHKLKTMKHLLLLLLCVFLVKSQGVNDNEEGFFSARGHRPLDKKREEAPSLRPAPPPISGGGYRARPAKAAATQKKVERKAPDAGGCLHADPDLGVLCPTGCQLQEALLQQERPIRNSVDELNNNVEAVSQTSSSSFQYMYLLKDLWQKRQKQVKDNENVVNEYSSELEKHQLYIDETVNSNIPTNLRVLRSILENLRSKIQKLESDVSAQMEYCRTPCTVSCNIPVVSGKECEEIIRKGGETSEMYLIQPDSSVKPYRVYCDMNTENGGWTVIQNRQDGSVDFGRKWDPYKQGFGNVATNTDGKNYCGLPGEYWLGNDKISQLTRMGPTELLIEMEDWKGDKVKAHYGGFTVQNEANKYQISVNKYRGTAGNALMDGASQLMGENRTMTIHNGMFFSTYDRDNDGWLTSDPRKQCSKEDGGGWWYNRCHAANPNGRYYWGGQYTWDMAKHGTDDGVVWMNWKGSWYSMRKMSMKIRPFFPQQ
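Test system: human clot-derived fibrin DD(E) complex / Quantity: 2 µM final DD(E) protein / Incubation: 10 min plus 3 h, room temperature / Measured by: fluorescence polarization / Benchmarks: high control of 10 µM Aha-Tn7 peptide / Replicates: singlicate testing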
Tn6 DDE FP – DD(E)-Tn6 binding inhibition, primary FP screen; inhibition, % at 8.3 µM; 370,000 tested, 0.21% active; P02675; Fibrin DD(E) TRITC-Tn6 fluorescence polarization displacement;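 active = inhibition above a per-campaign cutoff: mean of compounds within control limits plus 3 SD, cut at about 15% in these data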
CendR NRP1 mod – NRP-1/CendR interaction modulation; O14786; FAM-RPARPAR peptide binding to NRP-1, fluorescence polarization; inhibition, % at 25 µM; 360,000 tested, 0.85% active; AID 602438;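 active = inhibition or corrected inhibition above about 18%, plus a signal ratio from 0.5 to 1.5, limit read from the data, passing the limit was not always enough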
CRFBP-R2 block – CRF-BP/CRF-R2 complex antagonism | HEK293 CRF-R2/CRF-BP, CRF-induced calcium fluorescence | inhibition, % at 11.8 µM | 350,000 tested, 0.59% active | AID 588475;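 active = inhibition of the ligand-induced calcium signal above about 50% at the single tested concentration, limit read from the data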
KLK7 act conf – confirmation of human kallikrein-7 zymogen activators | shares compounds with proKLK7 act | purified proKLK7, EDANS-DABCYL substrate fluorescence; scaled: vehicle 0, mature enzyme 100 | activation, % at 7 µM | 3,200 tested, 68% active;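 active = activation, as change over the incubation, above the mean of all tested compounds plus 3 SD, cut at about 13% in these data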
EDANS interfere – counter-screen for kallikrein-7 activators: EDANS-DABCYL optical interference. AID 686952. 3,200 tested, 80% active. EDANS-DABCYL substrate fluorescence interference, no enzyme, 4 h; solvent 0%, active enzyme control 100%. shares compounds with proKLK7 act. activation, % at 7 µM;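 active = activation above the all-compound mean plus 3 SD, ignoring values outside control-based bounds, cut at about 4.8% in these data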;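 also: value is the 4 h activation minus the activation read at time zero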
EDANS interf – counter-screen for kallikrein-7 activators: EDANS-DABCYL interference, dose response | shares compounds with proKLK7 act | EDANS-DABCYL peptide fluorescence interference, no enzyme | EC50, µM | 250 tested, 20% active;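 active = compounds that raise the fluorescence signal in this interference counterscreen, with EC50 at or below 10 µM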;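 also: intact quenched peptide substrate alone read at 355 nm excitation and 520 nm emission; signal is fluorescence gain from T0 to T4 after four hours at room temperature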
Numbers stand for hits.

O=C(C=Cc1ccco1)c1cc(Cl)ccc1O was read as CRFBP-R2 agonist inactive, proKLK7 act 35, DDE Tn7 FP inh inactive, Tn6 DDE FP inactive, CendR NRP1 mod inactive, CRFBP-R2 block inactive, KLK7 act conf inactive and EDANS interfere inactive.
Screening O=C1N(CCCO)CCC12CCCCC2 returned proKLK7 act inactive, DDE Tn7 FP inh inactive and Tn6 DDE FP inactive.
`COc1ccc(CNCc2c(O)c(Cl)cc3c(C)c(C)c(=O)oc23)c(OC)c1` gave CRFBP-R2 agonist inactive, proKLK7 act 32, DDE Tn7 FP inh inactive, Tn6 DDE FP inactive, CendR NRP1 mod inactive, CRFBP-R2 block inactive, KLK7 act conf 74 and EDANS interfere 78.
For Cc1cc(C)cc(Oc2coc3cc(OC(=O)c4cccs4)ccc3c2=O)c1 the results were CRFBP-R2 agonist inactive, proKLK7 act 13.6, DDE Tn7 FP inh inactive, Tn6 DDE FP inactive, CendR NRP1 mod inactive, CRFBP-R2 block inactive, KLK7 act conf 23.7, EDANS interfere 16.5 and EDANS interf inactive.
CCOC(=O)CSc1nc(N)c(C#N)c(-c2ccc(OCC)cc2)c1C#N was read as CRFBP-R2 agonist inactive, proKLK7 act 13, DDE Tn7 FP inh inactive, Tn6 DDE FP inactive, CendR NRP1 mod inactive, CRFBP-R2 block inactive, KLK7 act conf inactive and EDANS interfere inactive.
CCCN1C(=O)c2ccccc2NC1c1ccc(OC)cc1O (stereo not drawn) was read as CRFBP-R2 agonist inactive, proKLK7 act 18.6, DDE Tn7 FP inh inactive, Tn6 DDE FP inactive, CendR NRP1 mod inactive, CRFBP-R2 block inactive, KLK7 act conf 15.0 and EDANS interfere 15.8.
CC(=C\C=O)/C(C)=C/CC[C@@H]1O[C@@H]2C[C@@H]3O[C@](C)(C[C@H]4C[C@H](O)[C@@H]5O[C@@H]6C[C@H](O)[C@@H](C)O[C@@]6(C)CC[C@H]5O4)[C@@H](O)CC[C@@]3(C)O[C@H]2[C@@H](O)[C@@H]1C was read as DDE Tn7 FP inh inactive and Tn6 DDE FP inactive.
CCOC(=O)N1CCN(S(=O)(=O)c2ccc(C(=O)Nc3sc4c(c3C#N)CC(C)(C)NC4(C)C)cc2)CC1 was read as CRFBP-R2 agonist inactive, proKLK7 act 109, DDE Tn7 FP inh inactive, Tn6 DDE FP inactive, CendR NRP1 mod inactive, CRFBP-R2 block inactive, KLK7 act conf 53 and EDANS interfere 51.
`COC(=O)C1=C(C)N(Cc2ccccc2C(F)(F)F)C(=NCc2ccccc2)NC1c1cccc(F)c1` (stereo not drawn) gave proKLK7 act inactive, DDE Tn7 FP inh inactive and Tn6 DDE FP inactive.
CCc1cc(=O)oc2c(C)c(O)c(CN3CCCCC3)cc12 was read as CRFBP-R2 agonist inactive, proKLK7 act 49.0, DDE Tn7 FP inh inactive, Tn6 DDE FP inactive, CendR NRP1 mod inactive, CRFBP-R2 block inactive, KLK7 act conf 63.5 and EDANS interfere 78.6.
Screening COc1ccc(Oc2coc3c(CN4CCOCC4)c(O)ccc3c2=O)cc1 returned CRFBP-R2 agonist inactive, proKLK7 act 29.5, DDE Tn7 FP inh inactive, Tn6 DDE FP inactive, CendR NRP1 mod inactive, CRFBP-R2 block inactive, KLK7 act conf inactive and EDANS interfere 15.1.
`O=c1c(-c2ccc(Br)cc2)coc2c(CN3CCOCC3)c(O)ccc12` gave CRFBP-R2 agonist inactive, proKLK7 act 14.4, DDE Tn7 FP inh inactive, Tn6 DDE FP inactive, CendR NRP1 mod inactive, CRFBP-R2 block inactive, KLK7 act conf 13.3, EDANS interfere 5.8 and EDANS interf inactive.
Screening CC(=O)Nc1ccc(-c2csc(NCc3ccccc3)n2)cc1 returned CRFBP-R2 agonist inactive, proKLK7 act inactive, DDE Tn7 FP inh inactive, Tn6 DDE FP inactive, CendR NRP1 mod inactive and CRFBP-R2 block inactive.
Screening Nc1cccc2c1C(=O)N(Cc1cccc(Cl)c1)C2=O returned CRFBP-R2 agonist inactive, proKLK7 act 27.2, DDE Tn7 FP inh inactive, Tn6 DDE FP inactive, CendR NRP1 mod inactive, CRFBP-R2 block inactive, KLK7 act conf inactive and EDANS interfere inactive.
Screening CCOc1ccc(C(=O)NCC(=O)NNC(=O)CN(C)S(=O)(=O)c2ccc(Cl)cc2)cc1OCC returned CRFBP-R2 agonist inactive, proKLK7 act inactive, DDE Tn7 FP inh inactive, Tn6 DDE FP inactive, CendR NRP1 mod inactive and CRFBP-R2 block inactive.
`COc1ccc(Cn2cc(CN3[C@@H](CC(C)C)COc4cccc(F)c4S3(=O)=O)nn2)cc1` gave proKLK7 act inactive, DDE Tn7 FP inh inactive and Tn6 DDE FP inactive.
Screening COc1ccc(CC(=O)Nc2ccc(-c3cn4ccccc4n3)cc2)cc1 returned CRFBP-R2 agonist inactive, proKLK7 act inactive, DDE Tn7 FP inh inactive, Tn6 DDE FP inactive, CendR NRP1 mod inactive and CRFBP-R2 block inactive.
`COc1ccc2c(CN3CCOCC3)cc(=O)oc2c1` gave proKLK7 act inactive, DDE Tn7 FP inh inactive, Tn6 DDE FP inactive and CendR NRP1 mod inactive.
`CCOc1ccc(-n2c(SCC(=O)Nc3ccc(S(=O)(=O)Nc4cc(C)nc(C)n4)cc3)nnc2-c2ccco2)cc1` gave proKLK7 act inactive, DDE Tn7 FP inh inactive and Tn6 DDE FP inactive.
Screening COc1ccccc1NS(=O)(=O)c1cc(NC(C)=O)ccc1N1CCCCC1 returned CRFBP-R2 agonist inactive, proKLK7 act inactive, DDE Tn7 FP inh inactive, Tn6 DDE FP inactive, CendR NRP1 mod inactive and CRFBP-R2 block inactive.
For O=S1(=O)CCN2C=C(Cl)C=C(Cl)C2=N1 the results were CRFBP-R2 agonist inactive, proKLK7 act 24.6, DDE Tn7 FP inh inactive, Tn6 DDE FP inactive, CendR NRP1 mod inactive, CRFBP-R2 block inactive, KLK7 act conf 33.3 and EDANS interfere 29.1.
COc1ccc(C2Nc3ccccc3C(=O)N2NS(=O)(=O)c2ccccc2)cc1OC (stereo not drawn) was read as CRFBP-R2 agonist inactive, proKLK7 act 16.7, DDE Tn7 FP inh inactive, Tn6 DDE FP inactive, CendR NRP1 mod inactive, CRFBP-R2 block inactive, KLK7 act conf inactive and EDANS interfere 9.0.
For CC1=C(C(N)=O)C(c2cccs2)n2ncnc2N1 (stereo not drawn) the results were CRFBP-R2 agonist inactive, proKLK7 act inactive, DDE Tn7 FP inh inactive, Tn6 DDE FP inactive, CendR NRP1 mod inactive and CRFBP-R2 block inactive.
`Cc1c(O)c(CN2CCCC2)cc2c3c(c(=O)oc12)CCC3` gave CRFBP-R2 agonist inactive, proKLK7 act 70.5, DDE Tn7 FP inh inactive, Tn6 DDE FP inactive, CendR NRP1 mod inactive, CRFBP-R2 block inactive, KLK7 act conf 66.9 and EDANS interfere 65.2.
